Screening data as filed in PubChem BioAssay.
Sampled rows, rich in hits. Any-hit rate of the full collection: about 1.7%.
EBNA-1 inh: EBNA-1 DNA-binding inhibitors, primary screen, biochemical, fluorescence polarization | inhibition, % at 14.8 µM | 300,000 tested, 0.34% active; in the data active = inhibition above about 28%
Apaf-1 inh: inhibitors of human Apaf-1 apoptosome, primary screen, biochemical, DEVD-Rh110 fluorescence, uHTS; 330,000 tested, 0.71% active; AID 489030, 2010; inhibition, % at 20 µM; reconstituted apoptosome caspase-3 activity; active = inhibition of at least 40% at 20 µM;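 note: plate controls were DMSO wells for no effect and DEVD-CHO caspase inhibitor wells for full effect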
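System: Apoptosome proteins | Medium: Hepes pH 7.5 with detergent and BSA | Also added: Cytochrome c trigger plus (Z-DEVD)2-Rh110 caspase-3 substrate | Incubation: 30 min compound preincubation, 50 min activation, room temperature | Detection: Rhodamine 110 fluorescence at Ex 480/Em 540 nm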
PREPL inh: PREPL enzyme inhibitors, primary screen, biochemical, fluorescence polarization. Prolyl endopeptidase-like (Homo sapiens), Q4J6C6. recombinant PREPL, fluorescence polarization activity-based probe. inhibition, % at 5.96 µM. 320,000 tested, 0.68% active. AID 2751, 2010; in the data active = inhibition above about 43%;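 note: 0% = enzyme with DMSO and 100% = wells lacking enzyme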
ZTA DNA inh: counter-screen for EBNA-1 inhibitors: inhibitors of Epstein-Barr virus ZTA | ZTA-DNA binding, fluorescence polarization | P03206 | 320,000 tested, 0.15% active | inhibition, % at 11 µM; in the data active = inhibition above about 33%
Target sequence (P03206 whole entry, looked up): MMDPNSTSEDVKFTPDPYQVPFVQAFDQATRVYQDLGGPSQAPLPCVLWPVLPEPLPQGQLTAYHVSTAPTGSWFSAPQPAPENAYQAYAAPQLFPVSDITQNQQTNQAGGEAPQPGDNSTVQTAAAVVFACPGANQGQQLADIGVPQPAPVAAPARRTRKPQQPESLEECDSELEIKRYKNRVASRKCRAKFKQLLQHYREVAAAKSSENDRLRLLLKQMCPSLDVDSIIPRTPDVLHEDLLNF
UBC13 polyUb: UBC13 polyubiquitin chain formation inhibitors, primary screen, biochemical, TR-FRET, uHTS. inhibition, % at 20 µM. 330,000 tested, 0.47% active. AID 485273, 2010; in the data active = inhibition above about 45%, passing the limit was not always enough; inconclusive = no clear call, values can overlap the other calls
Target sequence (P61088 whole entry, looked up): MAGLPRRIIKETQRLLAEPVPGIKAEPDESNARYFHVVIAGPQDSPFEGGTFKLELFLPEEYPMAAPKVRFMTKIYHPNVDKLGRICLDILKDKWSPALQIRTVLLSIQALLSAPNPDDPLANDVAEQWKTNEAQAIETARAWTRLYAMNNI
EBNA-1 inh conf: EBNA-1 DNA-binding inhibitors, retest, confirmation, biochemical, fluorescence polarization, triplicate; shares compounds with EBNA-1 inh; Recombinant EBNA-1 DBD, Cy5-DNA fluorescence polarization; inhibition, % at 14.8 µM; 830 tested, 35% active; AID 2292, 2010;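 active = mean inhibition across replicates above a set limit taken from the earlier primary screen, cut at about 28% in these data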;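 note: plate controls were EBNA-1 protein with DMSO for no effect and wells lacking EBNA-1 for full effect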
ZTA counter trip: EBV Zta DNA binding inhibitors, counter-screen for EBNA-1 inhibitor project, biochemical, fluorescence polarization, triplicate. shares compounds with EBNA-1 inh. Zta-ZRE DNA binding, Cy5 fluorescence polarization. inhibition, % at 11.1 µM. 830 tested, under 10 active;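 active = mean inhibition over triplicates above a set limit taken from the primary EBNA-1 screen, cut at about 37% in these data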;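 note: purified full length Zta protein with Cy5 labeled ZRE DNA probe; 0% = Zta with DMSO and 100% = wells lacking Zta protein; inhibitors lower polarization by freeing the labeled DNA probe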
* = called active by the depositor; ? = inconclusive; . = not tested or not shown; + = active, no number.

SMILES | EBNA-1 inh | Apaf-1 inh | PREPL inh | ZTA DNA inh | UBC13 polyUb | EBNA-1 inh conf | ZTA counter trip
O=C(CNC(=O)c1ccc(N2C(=O)c3ccccc3C2=O)cc1)OCC(=O)c1ccc(Cl)cc1 | 36* | -28 | -1 | 6 | -3 | 15 | 9
O=C(COC(=O)c1cccc(S(=O)(=O)N2CCOCC2)c1)Nc1ccc2c(c1)OCO2 | -10 | 7 | 1 | -9 | 6 | . | .
Cc1ccc(-n2nc3c(c2NC(=O)c2ccc4c(c2)OCO4)CSC3)cc1 | 47* | -2 | -1 | 5 | 1 | 25 | 8
CC(C)c1ccc(Nc2nc(Cl)nc(NCc3ccco3)n2)cc1 | 5 | -13 | -6 | 12 | 13 | . | .
CCOC(=O)c1c(C)[nH]c(C(=O)COC(=O)CNC(=O)c2ccc(Cl)cc2Cl)c1C | 96* | -12 | -10 | 12 | -7 | 26 | 4
NS(=O)(=O)c1ccc(NC(=O)c2ccc(S(=O)(=O)N3CCc4ccccc43)cc2)cc1 | 94* | 5 | -2 | -16 | -11 | 0 | 15
O=C(CCn1c(=O)oc2ccccc21)Nc1cccc(Cl)c1 | 36* | 3 | -27 | 26 | 6 | 2 | -2
CCOc1ccc(/C=N/NC(=O)c2ccc(CSc3nc4ccccc4[nH]3)cc2)cc1 | 33* | -3 | 11 | 7 | -30 | 39* | 12
CCOc1ccc2nc(SCC(=O)NNC(=O)c3ccco3)c(C)cc2c1 | 57* | -3 | -28 | 7 | -1 | 42* | 2
CC1(NC(=O)c2cc(-c3cccs3)nn2-c2ccccc2)CCS(=O)(=O)C1 (stereo not given) | 6 | 10 | -2 | -4 | 2 | . | .
O=C1C(Nc2ccccc2)=C/C(=N/S(=O)(=O)c2cccs2)c2ccccc21 | 7 | . | 30 | 16 | . | . | .
CCOC(=O)CN(C(=O)CSc1nnc2c(n1)[nH]c1ccccc12)c1ccccc1 | 40* | 15 | 4 | 4 | -24 | -6 | -6
CNC(=S)NNC(=O)c1sccc1OCc1cccc(C(F)(F)F)c1 | 35* | -190 | 11 | 1 | -12 | 65* | 5
Cc1cc(C)c2sc(N(CCN(C)C)C(=O)c3cc(Cl)sc3Cl)nc2c1 | -13 | 2 | -13 | -30 | 3 | . | .
CC(=O)N1CCN(c2ccc(NC(=O)c3cccc(C)c3)cc2)CC1 | -8 | 9 | 23 | -7 | -14 | . | .
Cc1nc2nc(-c3ccccc3)nn2c(C)c1C | + | -9 | 2 | -3 | -11 | 2 | -3
CCOC(=O)Cc1cc(=O)[nH]c(/N=C(/NC(=O)c2ccccc2)Nc2ccccc2C(F)(F)F)n1 | 5 | -5 | 4 | 0 | -7 | . | .
COc1ccc(NC(=S)Nc2ccc(OCc3ccccc3)cc2)c(OC)c1 | 10 | 9 | 9 | 15 | 8 | . | .
O=C1N=C(N2CCN(c3ccccc3)CC2)S/C1=C\c1cn[nH]c1-c1ccccc1 | 138* | 15 | 13 | 2 | 8 | 34* | 3
CS(=O)(=O)c1ccc2nc(NC(=O)c3cccc(NS(=O)(=O)c4ccc(F)c(F)c4)c3)sc2c1 | 8 | 3 | -8 | 6 | 22 | . | .
O=C(N/N=C/c1ccc(COc2ccc(Br)cc2)o1)c1ccco1 | 59* | 23 | -38 | -14 | -5 | 6 | 2
O=C(Nc1cccc(S(=O)(=O)NC2=NCCCCC2)c1)c1cc(-c2ccco2)nc2ccccc12 | 39* | 10 | -11 | -1 | 25 | 18 | -7
Cc1ccc(NC(=O)Cn2cc(S(=O)(=O)c3ccc(F)cc3)c(=O)c3cc(F)ccc32)cc1 | 29* | 2 | 22 | -1 | -5 | 47* | 0
COc1ccc(CC(=O)Nc2sc3c(c2C(N)=O)CCCC3)cc1 | -12 | 11 | 4 | -4 | 1 | . | .
C=CCNC(=O)c1ccc(Cn2c(=S)[nH]c3cc4c(cc3c2=O)OCO4)cc1 | 33* | -13 | -2 | 4 | -8 | 0 | 0
SMILES | EBNA-1 inh | Apaf-1 inh | PREPL inh | ZTA DNA inh | UBC13 polyUb | EBNA-1 inh conf | ZTA counter trip
Cn1c(NC(=O)c2cccc(Cn3cc(Cl)cn3)c2)nc2ccccc21 | 41* | -8 | -1 | 10 | 12 | 34* | -3
CCn1c(SCC(=O)Nc2ccc(C(C)=O)cc2)nc2c([nH]c3ccccc32)c1=O | 39* | 9 | 1 | -5 | 2 | -6 | 3
COc1ccc2c(c1OC)C(=O)O[C@@H]2[C@H]1c2c(cc3c(c2OC)OCO3)CCN1C | -16 | -6 | 4 | -14 | 4 | . | .
O=C(NCCc1ccccc1)c1ccc(=O)oc1 | -17 | 4 | 6 | -13 | -22 | . | .
O=C(c1ccccc1)c1ccc(CN2C(=O)c3ccccc3C2=O)o1 | 6 | -11 | 10 | 18 | 7 | . | .
Cc1ccc2cccc(S(=O)(=O)Nc3c(C)n(C)n(-c4ccccc4)c3=O)c2n1 | -2 | -21 | 6 | 17 | 9 | . | .
CCn1c(SCC(=O)NCc2ccco2)nc2ccccc2c1=O | -3 | 4 | 18 | -2 | 8 | . | .
CC(=O)Nc1sc2c(c1-c1nc3ccccc3s1)CN(C(C)C)CC2 | . | 17 | 18 | . | 30 | . | .
Cc1cc(N/N=C/c2ccc(O)cc2O)nc(N2CCOCC2)n1 | 2 | 31 | 10 | -5 | -9 | . | .
CCOCCCn1c(SCC(=O)NCc2ccco2)nc2c(sc3ccccc32)c1=O | 30* | -7 | -4 | 9 | -3 | 0 | 2
CCN(CC)c1nc(N)c(C#N)c(CC#N)c1C#N | -6 | 8 | 14 | -4 | 1 | . | .
COC(=O)c1cc(Nc2cc(C)c3ccc(O)cc3n2)cc(C(=O)OC)c1 | 39* | 1 | -11 | -9 | 3 | 48* | 3
CSc1nc(Nc2ccc(Cl)cc2)c(C#N)c(=O)[nH]1 | 5 | -1 | 1 | 1 | -11 | . | .
COc1cccc(N2CCN(S(=O)(=O)c3ccc(-c4cnc(C5CC5)o4)cc3)CC2)c1 | 91* | 11 | -10 | -5 | 9 | 84* | 2
Cc1ccc(-c2csc(NC(=O)CSc3ncn(-c4ccccc4)n3)n2)cc1 | 41* | 18 | -138 | 14 | 0 | 0 | -2
Cc1nnc(NC(=O)CSc2ncnc3scc(-c4ccccc4)c23)s1 | 34* | -2 | 2 | 13 | 3 | 29* | -7
CCS(=O)(=O)n1nc(-c2ccccc2)nc1NCc1ccco1 | -9 | 1 | 9 | -16 | 10 | . | .
